Key:
Format in all cases: functional
Blumeria graminis [1] = experiment: Fungicidal activity against Blumeria graminis infected first-leaf stage of barley plant at 500 mg/l applied as spray under green house conditions relative to control
Blumeria graminis [2] = experiment: Fungicidal activity against Blumeria graminis infected first-leaf stage of barley plant at 1000 mg/l applied as spray under green house conditions relative to control
How it was run: (§1)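 Barley at fully expanded first leaf (four plants/pot) sprayed with test material (DMSO stock diluted in water with Tween 20 at 250 µg/mL), greenhouse 1 day, then dusted with E. graminis conidia from infected barley (8 treated pots per source pot). Controls got Tween 20 solution. Control value = (untreated − treated disease area)/untreated × 100; triplicate.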

Puccinia recondita [3] = experiment: Fungicidal activity against Puccinia recondita infected first leaf stage of wheat plant at 500 mg/l applied as spray after 10 days under green house conditions relative to control
How it was run: (§2)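 Whole-plant greenhouse spray assay: sample dissolved in DMSO, diluted in water with Tween 20 (250 µg/mL), 50 mL sprayed over two pots; plants held 1 day before inoculation with P. recondita; controls got Tween 20 solution. Control value = (untreated − treated disease area)/untreated × 100; three replicates.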

Puccinia recondita [4] = experiment: Fungicidal activity against Puccinia recondita infected first leaf stage of wheat plant at 1000 mg/l applied as spray after 10 days under green house conditions relative to control; how it was run: as §2
Phytophthora infestans [5] = experiment: Fungicidal activity against Phytophthora infestans infected second leaf-stage of tomato plant at 500 mg/l applied as spray after 4 days under green house conditions relative to control
Phytophthora infestans [6] = experiment: Fungicidal activity against Phytophthora infestans infected second leaf-stage of tomato plant at 1000 mg/l applied as spray after 4 days under green house conditions relative to control
Botrytis cinerea [7] = experiment: Fungicidal activity against Botryotinia fuckeliana infected first-leaf stage of cucumber plant at 500 mg/l applied as spray after 4 to 5 days under green house conditions relative to control
Botrytis cinerea [8] = experiment: Fungicidal activity against Botryotinia fuckeliana infected first-leaf stage of cucumber plant at 1000 mg/l applied as spray after 4 to 5 days under green house conditions relative to control
Rhizoctonia solani [9] = experiment: Fungicidal activity against Rhizoctonia solani infected in third leaf stage of rice plant at 1000 mg/l applied as spray after 5 days under green house conditions relative to control
How it was run: (§3)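 Rice at third leaf (three plants/pot) sprayed with sample in DMSO/Tween 20 (250 µg/mL) water; after 1 day inoculated by injecting at plant base R. solani inoculum (7-day wheat bran culture at 25 °C, macerated 500 g/L water). Held 5 days in lit chamber at 28 °C. Control value from diseased area against Tween-sprayed controls; triplicate.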

Rhizoctonia solani [10] = experiment: Fungicidal activity against Rhizoctonia solani infected in third leaf stage of rice plant at 500 mg/l applied as spray after 5 days under green house conditions relative to control
Pyricularia grisea [11] = experiment: Fungicidal activity against Magnaporthe grisea infected second leaf stage of rice plant at 500 mg/l applied as spray after 5 days under green house conditions relative to control
How it was run: (§4)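 Rice at second leaf (three plants/pot) sprayed with sample (DMSO, diluted in water with 250 µg/mL Tween 20), greenhouse 1 day. Inoculated with conidia (1 × 10^6 spores/mL), 24 h at 25 °C and 100% RH, then 5 days lit at 26 ± 2 °C and 85% RH. Severity scored; control value from diseased area against Tween-sprayed controls; triplicate.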

Pyricularia grisea [12] = experiment: Fungicidal activity against Magnaporthe grisea infected second leaf stage of rice plant at 1000 mg/l applied as spray after 5 days under green house conditions relative to control; how it was run: as §4
Botrytis cinerea [13] = experiment: Fungicidal activity against Botryotinia fuckeliana infected first-leaf stage of cucumber plant at 50 mg/l applied as spray after 4 to 5 days under green house conditions relative to control
Puccinia recondita [14] = experiment: Fungicidal activity against Puccinia recondita infected first leaf stage of wheat plant at 50 mg/l applied as spray after 10 days under green house conditions relative to control
Phytophthora infestans [15] = experiment: Fungicidal activity against Phytophthora infestans infected second leaf-stage of tomato plant at 50 mg/l applied as spray after 4 days under green house conditions relative to control
Rhizoctonia solani [16] = experiment: Fungicidal activity against Rhizoctonia solani infected in third leaf stage of rice plant at 50 mg/l applied as spray after 5 days under green house conditions relative to control
Pyricularia grisea [17] = experiment: Fungicidal activity against Magnaporthe grisea infected second leaf stage of rice plant at 50 mg/l applied as spray after 5 days under green house conditions relative to control
Blumeria graminis [18] = experiment: Fungicidal activity against Blumeria graminis infected first-leaf stage of barley plant at 50 mg/l applied as spray under green house conditions relative to control
Botrytis cinerea [19] = experiment: Fungicidal activity against Botryotinia fuckeliana infected first-leaf stage of cucumber plant at 125 mg/l applied as spray after 4 to 5 days under green house conditions relative to control
How it was run: (§5)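 Cucumber at first leaf (one plant/pot) sprayed with sample in DMSO/Tween 20 (250 µg/mL) water; controls Tween 20 solution. After 1 day, leaf-sprayed with B. cinerea conidia (1 × 10^6 spores/mL; 15-day PDA culture, 20 °C), held 4-5 days at 20 °C. Control value calculated from diseased area against untreated plants; three replicates.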

Puccinia recondita [20] = experiment: Fungicidal activity against Puccinia recondita infected first leaf stage of wheat plant at 125 mg/l applied as spray after 10 days under green house conditions relative to control; how it was run: as §2
Puccinia recondita [21] = experiment: Fungicidal activity against Puccinia recondita infected first leaf stage of wheat plant at 250 mg/l applied as spray after 10 days under green house conditions relative to control; how it was run: as §2
Phytophthora infestans [22] = experiment: Fungicidal activity against Phytophthora infestans infected second leaf-stage of tomato plant at 125 mg/l applied as spray after 4 days under green house conditions relative to control
Phytophthora infestans [23] = experiment: Fungicidal activity against Phytophthora infestans infected second leaf-stage of tomato plant at 250 mg/l applied as spray after 4 days under green house conditions relative to control
Botrytis cinerea [24] = experiment: Fungicidal activity against Botryotinia fuckeliana infected first-leaf stage of cucumber plant at 250 mg/l applied as spray after 4 to 5 days under green house conditions relative to control; how it was run: as §5
Rhizoctonia solani [25] = experiment: Fungicidal activity against Rhizoctonia solani infected in third leaf stage of rice plant at 125 mg/l applied as spray after 5 days under green house conditions relative to control; how it was run: as §3
Rhizoctonia solani [26] = experiment: Fungicidal activity against Rhizoctonia solani infected in third leaf stage of rice plant at 250 mg/l applied as spray after 5 days under green house conditions relative to control; how it was run: as §3
Pyricularia grisea [27] = experiment: Fungicidal activity against Magnaporthe grisea infected second leaf stage of rice plant at 125 mg/l applied as spray after 5 days under green house conditions relative to control; how it was run: as §4
Pyricularia grisea [28] = experiment: Fungicidal activity against Magnaporthe grisea infected second leaf stage of rice plant at 250 mg/l applied as spray after 5 days under green house conditions relative to control; how it was run: as §4
Blumeria graminis [29] = experiment: Fungicidal activity against Blumeria graminis infected first-leaf stage of barley plant at 125 mg/l applied as spray under green house conditions relative to control
Blumeria graminis [30] = experiment: Fungicidal activity against Blumeria graminis infected first-leaf stage of barley plant at 250 mg/l applied as spray under green house conditions relative to control; how it was run: as §1

Row | Compound | Activity (Blumeria graminis [1]) [%] | Activity (Blumeria graminis [2]) [%] | Activity (Puccinia recondita [3]) [%] | Activity (Puccinia recondita [4]) [%] | Activity (Phytophthora infestans [5]) [%] | Activity (Phytophthora infestans [6]) [%] | Activity (Botrytis cinerea [7]) [%] | Activity (Botrytis cinerea [8]) [%] | Activity (Rhizoctonia solani [9]) [%] | Activity (Rhizoctonia solani [10]) [%] | Activity (Pyricularia grisea [11]) [%] | Activity (Pyricularia grisea [12]) [%] | also measured
1 | CC1(C)C2CCC1(C)C(O)C2 (stereo not drawn) [BORNEOL] | 0 | 0 | 0 | 0 | 0 | 0 | 0 | 0 | 0 | 0 | 0 | 0 | 
2 | N#Cc1c(Cl)c(Cl)c(Cl)c(C#N)c1Cl [CHLOROTHALONIL] |  |  |  |  |  |  |  |  |  |  |  |  | Activity (Botrytis cinerea [13]): 0%; Activity (Puccinia recondita [14]): 0%; Activity (Phytophthora infestans [15]): 95%; Activity (Rhizoctonia solani [16]): 0%; Activity (Pyricularia grisea [17]): 0%; Activity (Blumeria graminis [18]): 0%
3 | COc1cc(/C=C/C(=O)CC(=O)/C=C/c2ccc(O)c(OC)c2)ccc1O [CURCUMIN] | 0 | 0 | 100 | 100 | 100 | 100 | 40 | 70 | 85 | 63 | 0 | 0 | Activity (Botrytis cinerea [19]): 0%; Activity (Puccinia recondita [20]): 63%; Activity (Puccinia recondita [21]): 76%; Activity (Phytophthora infestans [22]): 57%; Activity (Phytophthora infestans [23]): 85%; Activity (Botrytis cinerea [24]): 15%; Activity (Rhizoctonia solani [25]): 26%; Activity (Rhizoctonia solani [26]): 45%; Activity (Pyricularia grisea [27]): 0%; Activity (Pyricularia grisea [28]): 0%; Activity (Blumeria graminis [29]): 0%; Activity (Blumeria graminis [30]): 0%
4 | CN(C)S(=O)(=O)N(SC(F)(Cl)Cl)c1ccccc1 [DICHLOFLUANID] |  |  |  |  |  |  |  |  |  |  |  |  | Activity (Botrytis cinerea [13]): 92%; Activity (Puccinia recondita [14]): 0%; Activity (Phytophthora infestans [15]): 0%; Activity (Rhizoctonia solani [16]): 0%; Activity (Pyricularia grisea [17]): 0%; Activity (Blumeria graminis [18]): 0%
5 | CC12CCC(CC1)C(C)(C)O2 [EUCALYPTOL] | 0 | 0 | 0 | 0 | 0 | 0 | 0 | 0 | 0 | 0 | 0 | 0 | 
6 | C=C1CCC2(C(C)C)CC12 (stereo not drawn) [SABINENE] | 0 | 0 | 0 | 0 | 0 | 0 | 0 | 0 | 0 | 0 | 0 | 0 | 
7 | CC(C)=CC(=O)C[C@H](C)C1=CCC(C)=CC1 [TURMERONE] | 0 |  | 0 | 0 | 0 | 0 | 0 | 0 | 0 | 0 | 0 | 0 | 
